Shown are actives, neighbours in structure and some others; about 1.2% of the full set was active somewhere.
MMP13 inh = blocks human MMP13 activity. P45452. MMP-13 fTHP FRET cleavage, Mca fluorescence. inhibition, % at 4 µM. 65,000 compounds, 0.07% hits;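 active means inhibition above the mean of compound-free control plate wells plus 3 SD, cut at about 14% in these data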;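 further: 0% = DMSO wells and 100% = wells with reference MMP-13 inhibitor after basal subtraction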
S1P1 ag-PAM = agonists and agonism potentiators of human S1P1 receptor; 56,000 compounds, 0.57% hits; activation, % at 9.5 µM; P21453; S1P1 CRE-bla cells, forskolin, beta-lactamase FRET, potentiator mode; S1P1 agonist co-added at EC20, 2 nM; 100% = saturating reference agonist, 0% = basal; AID 449;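 active means activation above a cutoff set at the mean activation of all tested compounds plus 3 SD, cut at about 54% in these data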;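 further: forskolin at 4 µM as EC80 and the EC20 agonist is SEW2871; 100% = SEW2871 at its EC100 plus forskolin at EC80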
PKA inh = blocks human protein kinase A activity. inhibition, % at 6 µM. AID 524. PKA Kemptide phosphorylation, Kinase-Glo ATP luminescence. 65,000 compounds, 0.1% hits;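 active means inhibition above the screen-wide mean inhibition plus 3 SD, cut at about 21% in these data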
S1P3 agonist = agonists of human S1P3 receptor. Q99500. S1P3 NFAT-BLA reporter cells, agonism, FRET ratio; relative to 1 µM S1P, basal subtracted. activation, % at 4.5 µM. 60,000 compounds, 0.1% hits. AID 373;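 active means activation above the screen-wide mean plus 3 SD, cut at about 4.5% in these data, passing the limit was not always enough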
Target sequence (Q99500 whole entry, looked up): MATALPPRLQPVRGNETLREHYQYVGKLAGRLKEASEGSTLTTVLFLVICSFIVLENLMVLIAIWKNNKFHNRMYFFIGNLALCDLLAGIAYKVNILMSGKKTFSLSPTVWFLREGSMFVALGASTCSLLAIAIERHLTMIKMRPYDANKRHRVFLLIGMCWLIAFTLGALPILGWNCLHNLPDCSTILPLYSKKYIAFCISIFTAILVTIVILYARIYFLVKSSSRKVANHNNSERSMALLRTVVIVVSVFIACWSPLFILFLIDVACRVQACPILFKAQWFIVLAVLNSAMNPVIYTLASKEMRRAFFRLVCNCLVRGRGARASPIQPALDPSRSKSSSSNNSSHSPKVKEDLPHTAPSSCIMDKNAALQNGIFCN
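Material: Human S1P3 NFAT-BLA reporter CHO cells | Incubation: Overnight plating, 4 h compound 37 °C, 2 h substrate RT | Signal: FRET β-lactamase substrate fluorescence, excitation 405 nm, 460/535 nm emission ratio, background-subtracted | Compound: 4.5 µM final, single dose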
ROCK2 inh = inhibitors of human Rho kinase 2 | inhibition, % at 6 µM | 60,000 compounds, 0.35% hits | purified ROCK2, Kinase-Glo ATP depletion luminescence | O75116;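 active means inhibition above the screen-wide mean inhibition plus 3 SD, cut at about 18% in these data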;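 further: plate controls were DMSO wells for no effect and Y-27632 control wells after no-enzyme background subtraction for full effect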
JNK3 blocker = blocks human JNK3 kinase activity | P53779 | purified JNK3 kinase activity, HTS | inhibition, % at 8 µM | AID 746 | 60,000 compounds, 0.61% hits; in the data active means inhibition above about 17%;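 further: 0% = DMSO and 100% = reference inhibitor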
* marks the source's active call; other numbers are inactive results; x = not tested or not shown.

SMILES	MMP13 inh	S1P1 ag-PAM	PKA inh	S1P3 agonist	ROCK2 inh	JNK3 blocker
Cc1ccc2c(=O)c(CN(C)C3CCN(C)CC3)c(C)[nH]c2c1C	3.0	-2.5	5.4	-2.8	-5.6	-0.4
OCCSc1ncnc2c1oc1ccccc12	-11.8	-36.5	8.2	-0.3	9.2	6.7
Cc1cc(C(=O)COC(=O)c2csc3c2CCCC3)c(C)n1C	-3.2	78.9*	1.9	-0.2	0.4	-1.8
Cc1ccc2[nH]c3c(c2c1)CCc1cn[nH]c1-3	3.3	-2.5	0.3	-1.2	7.5	43.5*
CCOc1ccc(-c2nnc(-c3cccs3)o2)cc1OCC	-114.4	103.5*	14.2	0.1	6.3	4.1
Cc1onc(-c2ccccc2Cl)c1C(=O)N1CCN=C1SCc1cccnc1	2.6	11.3	10.8	-0.7	6.5	2.2
CCCn1c(NC(=O)c2cccc(S(=O)(=O)N3CCCC3)c2)nc2ccccc21	-4.3	73.5*	12.3	-1.1	32.0*	4.7
CCOc1ccc(-c2nnc(-c3ccco3)o2)cc1OCC	-106.5	99.3*	-1.5	0.0	-0.9	-0.8
O=c1[nH]c2ccccc2c2nc3ccccn3c12	-13.3	-30.2	-5.0	-1.2	-1.0	47.4*
Cc1ccc(SCc2nc(-c3ccncc3)no2)cc1	5.9	1.1	20.9*	-0.9	24.3*	0.7
Nc1[nH]nc2nc(N3CCCC3)nc(-c3ccccc3)c12	-1.0	x	25.6*	x	x	x
CCCCOC(=O)c1[nH]c2c(c1C)C(=O)CC(c1cc(OC)c(OC)c(OC)c1)C2 (configuration not stated)	1.9	133.9*	11.4	-1.4	1.6	-6.6
NC(=O)CN1CCN(c2ccccc2F)CC1	6.2	-27.8	6.6	-0.9	-0.5	-7.2
CSCC[C@H](NC(=O)Nc1ccc(C)cc1C)C(=O)O	-1.1	10.9	7.6	0.7	4.4	5.5
Cc1ccc2[nH]c3c(c2c1)CCC3=O	-96.0	-28.8	10.9	0.6	5.9	2.3
O=C(Cn1cnc2ccccc2c1=O)Nc1ccc(-c2nnc3n2CCCCC3)cc1	1.1	-48.0	3.4	0.2	3.4	29.7*
CCn1c(SCC(=O)C(C)(C)C)nnc1-c1ccccn1	16.4*	x	6.4	-1.1	3.4	7.5
CCOC(=O)C1=C(C)OC(N)=C(C#N)C1c1cc2ccccc2nc1N1CCCCC1 (configuration not stated)	-31.2	9.1	3.9	-2.6	-2.2	22.5*
Fc1ccc(COc2ccc(/C=N/n3cnnc3)cc2)cc1	9.8	64.5*	-2.9	-1.4	-0.2	-4.8
Cn1nnnc1P(=O)(c1ccccc1)c1ccccc1	3.0	x	-1.1	x	x	x
Cc1c(-c2nc(N)nc(Nc3ccccc3)n2)oc2ccccc12	-1.1	-64.4	2.5	-1.3	-8.3	18.5*
O=C(NCc1nc2ncc(Br)cc2[nH]1)c1ccccc1	-0.7	-6.9	0.2	-1.2	-4.0	39.9*
Cc1ccc(S(=O)(=O)N(C)CC(=O)N2CCCc3ccccc32)cc1	-0.2	-7.2	0.7	-0.2	1.9	0.4
COc1ccc(OC)c(Nc2nc(N)nc(-c3cc4ccccc4o3)n2)c1	1.6	x	2.3	0.1	4.1	31.7*
COC(=O)c1ccc(COC(=O)C23CC4CC(CC(O)(C4)C2)C3)o1	-2.6	-71.4	10.1	-0.8	8.2	-3.4
SMILES	MMP13 inh	S1P1 ag-PAM	PKA inh	S1P3 agonist	ROCK2 inh	JNK3 blocker
Cc1nnc(SC(=O)N2c3ccccc3Sc3ccccc32)s1	2.9	115.1*	10.4	-0.5	3.9	-7.2
CCOC(=O)c1c(CN2CCCCC2)n(C)c2ccc(OC)c(S(=O)(=O)c3ccccc3)c12	-1.0	x	6.9	x	x	x
COc1ccc(OC)c(NC(=O)c2cc3ccccc3o2)c1	1.2	x	12.9	-1.2	7.3	3.0
CC1=C(C(=O)OCc2ccc3c(c2)OCO3)C(c2ccccc2)NC(=O)N1 (configuration not stated)	-6.7	88.1*	3.1	-0.8	8.1	-7.5
CCOc1ccc2nc3ccc4[nH]onc4c3c2c1	-3.0	25.8	34.9*	0.1	16.7	0.5
COc1ccc(C)cc1NC(=O)CN1CCN(c2ccc(F)cc2)CC1	-6.9	5.0	1.7	-0.4	-2.4	-9.3
CCOC(=O)C1=C(C)NC(=O)NC1/C(C)=C/c1ccccc1 (configuration not stated)	-3.6	-4.7	4.3	-0.7	5.8	3.5
Cc1ccc(-c2noc(CN3C(C)CCCC3C)n2)cc1 (configuration not stated)	0.3	-23.2	11.4	-1.0	6.3	-2.4
CC1Oc2ccccc2N(CC(=O)N(Cc2ccccc2)Cc2ccccn2)C1=O (configuration not stated)	2.7	20.9	7.0	0.1	3.2	-3.3
N#CCCSc1ncnc2c1oc1ccccc12	-3.0	-18.5	1.3	0.0	6.1	27.8*
O=C(Nc1ccc(N2CCOCC2)cc1)Nc1ccc2nc(-c3ccco3)c(-c3ccco3)nc2c1	-5.5	x	4.1	0.0	42.0*	0.0
N#CC(C(=O)c1ccco1)c1ccccn1 (configuration not stated)	-3.7	7.0	-5.0	-0.8	-1.1	12.8
Cc1sc(NC(=O)COc2cccc(-n3cnnn3)c2)c(C#N)c1C	2.3	35.3	8.2	-0.6	-1.2	2.6
CC(C)c1nc(N2CCOCC2)c(C#N)c2c1CCCC2	-24.1	x	6.1	-0.3	4.8	2.1
COc1cccc(C2=NOC(C(=O)Nc3cc(OC)c(OC)c(OC)c3)C2)c1 (configuration not stated)	-2.8	-2.4	0.0	-0.4	-1.7	81.0*
COCCN(CCOC)S(=O)(=O)c1ccc(C(=O)Nc2nc(C)c(C(C)=O)s2)cc1	-1.2	7.0	-4.7	-1.3	-2.6	0.1
CCSc1nc(N2CCOCC2)c2c(c1C#N)CCCC2	-1.1	54.3	3.9	4.7*	1.6	-6.0
CCOc1ccc(S(=O)(=O)n2ccc(C)n2)c2ccccc12	5.0	-2.0	12.6	0.2	5.5	-2.5
O=C(CSc1nnc(-c2ccco2)n1CC1CCCO1)c1ccc(F)cc1 (configuration not stated)	-6.0	-1.1	12.8	0.1	3.8	8.1
O=C(CCc1nc(-c2ccccc2F)no1)NCCc1ccccc1Cl	2.5	-5.4	2.5	-0.8	0.2	8.0
N#Cc1c(-c2cccnc2)c2c([nH]c1=S)CCCC2	-2.9	1.0	6.3	-0.9	1.1	-0.6
O=S1(=O)C=C(Sc2nc3cc(Cl)ccc3o2)c2ccccc21	4.5	80.1*	3.2	-0.9	1.5	1.4
CC1=C(C)CS(=O)N(S(=O)(=O)c2ccc(Cl)cc2)C1 (configuration not stated)	1.4	18.9	8.1	-1.2	-1.4	19.7*

Screening data as filed in PubChem BioAssay.
